Data as given in ChEMBL document CHEMBL1124995, “Synthesis and pharmacology of the enantiomers of cis-7-hydroxy-3-methyl-2-(dipropylamino)tetralin” (J Med Chem, 1990).

What was measured:
Rattus norvegicus [1] = experiment: Effect of locomotor activity in reserpine pretreated rats at the dose of 25.0uM/Kg, sc ip after count of 30 minute; assay type: functional
Summary of the method: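 Reserpine 5 mg/kg sc given 18 h before; test drug sc immediately before session; haloperidol 0.3 mg/kg sc injected 30 min before test drug. Photocell motility boxes, accumulated counts over 30 min, with gross behaviour observed through mirror; mean ± SEM, n = 3-4; Anova with Fischer's test versus saline controls. Injection volume 5 mL/kg, near-neutral pH.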

D(2) dopamine receptor [2] = molecular target: T1, D(2) dopamine receptor (Bos taurus, UniProt P20288); experiment: Binding affinity of [3H]NPA to striatal Dopamine receptor D2
T1 sequence (P20288 whole entry): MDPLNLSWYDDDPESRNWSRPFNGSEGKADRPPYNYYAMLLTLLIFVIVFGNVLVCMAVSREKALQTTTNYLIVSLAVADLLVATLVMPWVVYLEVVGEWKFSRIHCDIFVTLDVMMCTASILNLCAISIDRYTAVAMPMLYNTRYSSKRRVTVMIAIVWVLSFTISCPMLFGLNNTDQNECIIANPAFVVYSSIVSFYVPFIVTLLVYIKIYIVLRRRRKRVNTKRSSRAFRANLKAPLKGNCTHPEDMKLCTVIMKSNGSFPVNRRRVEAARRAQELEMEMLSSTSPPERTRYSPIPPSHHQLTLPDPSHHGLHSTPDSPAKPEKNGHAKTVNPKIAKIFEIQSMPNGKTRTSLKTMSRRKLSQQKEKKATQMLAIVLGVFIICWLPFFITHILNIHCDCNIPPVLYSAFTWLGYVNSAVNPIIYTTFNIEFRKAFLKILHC
Summary of the method: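 Calf striatal membranes (homogenised in Tris salt buffer pH 7.4, preincubated 30 min at 35 °C, washed), 1.5–2 mg/tube. Competition with [3H]NPA (100 μL of 5 nM added to 1 mL) in 50 mM Tris-HCl, 1 mM EDTA, 4 mM MgCl2, 0.01% ascorbic acid, pH 7.2. Incubated 45 min at 25 °C. Nonspecific binding with 1 μM (+)-butaclamol. Filtration, scintillation counting; pIC50 as mean ± SEM.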

D(2) dopamine receptor [3] = molecular target: T1, D(2) dopamine receptor; experiment: Binding affinity of [3H]spiroperidol to striatal Dopamine receptor D2 binding sites
Summary of the method: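 Calf striatal membranes, 1.5–2 mg/tube. Competition with [3H]spiroperidol (100 μL of 10 nM added to 1 mL) in Tris-HCl buffer with EDTA, NaCl, KCl, CaCl2, MgCl2, pH 7.2, run in triplicate. Incubated 40 min at 37 °C. Nonspecific binding with 1 μM (+)-butaclamol. GF/B filtration, scintillation counting; pIC50 as mean ± SEM.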

Rattus norvegicus [4] = experiment: Effect of locomotor activity in reserpine pretreated rats at the dose of 50.0uM/Kg, sc ip after count of 30 minute; assay type: functional
Summary of the method: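 Rats given reserpine 5 mg/kg sc 18 h beforehand, then test drug sc immediately before the session. Photocell motility counts accumulated over 30 min, mean ± SEM, n = 3-4. In one arm haloperidol 0.3 mg/kg sc was given 30 min before drug. ANOVA with Fisher's test against controls.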

Rattus norvegicus [5] = experiment: In vivo effect of 5-HTP accumulation in nonpretreated rat cortex at the dose of 50 umol/kg, sc; assay type: functional
Summary of the method: (§1)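 Untreated rats given test drug 50 μmol/kg sc 65 min before death, and NSD 1015 (decarboxylase inhibitor) 100 mg/kg ip 30 min before death. DOPA and 5-HTP in limbic, striatal and cortical regions measured by HPLC with electrochemical detection. Values are % of saline controls, mean ± SEM, n = 4. ANOVA with Fisher's test.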

Rattus norvegicus [6] = experiment: In vivo effect of 5-HTP accumulation in nonpretreated rat limbic system at the dose of 50 umol/kg, sc; assay type: functional; summary of the method: as §1
Rattus norvegicus [7] = experiment: In vivo effect of 5-HTP accumulation in nonpretreated rat striatum at the dose of 50 umol/kg, sc; assay type: functional; summary of the method: as §1
Rattus norvegicus [8] = experiment: In vivo effect of DOPA accumulation in nonpretreated rat cortex at the dose of 50 umol/kg, sc ip; assay type: functional; summary of the method: as §1
Rattus norvegicus [9] = experiment: In vivo effect of DOPA accumulation in nonpretreated rat limbic system at the dose of 50 umol/kg, sc ip; assay type: functional; summary of the method: as §1
Rattus norvegicus [10] = experiment: Effect of locomotor activity in nonpretreated rats at the dose of 50.0uM/Kg, sc; assay type: functional
Summary of the method: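 Untreated rats given test drug sc 5 min before the session. Photocell motility boxes recorded accumulated counts over 30 min, with gross behaviour observed. Activity expressed as % of saline controls, mean ± SEM. ANOVA with Fisher's test.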

Rattus norvegicus [11] = experiment: In vivo effect of DOPA accumulation in nonpretreated rat striatum at the dose of 50 umol/kg, sc ip; assay type: functional; summary of the method: as §1

| Structure (SMILES) | Activity (Rattus norvegicus [1]) [counts/30 min] | IC50 (D(2) dopamine receptor [2]) [µM] | IC50 (D(2) dopamine receptor [3]) [µM] | Activity (Rattus norvegicus [4]) [µM/kg] | Control (Rattus norvegicus [5]) [%] | Control (Rattus norvegicus [6]) [%] | Control (Rattus norvegicus [7]) [%] | Control (Rattus norvegicus [8]) [%] | Control (Rattus norvegicus [9]) [%] | Activity (Rattus norvegicus [10]) [µM/kg] | Control (Rattus norvegicus [11]) [%] |
| --- | --- | --- | --- | --- | --- | --- | --- | --- | --- | --- | --- |
| O=C(CCCN1CCC(O)(c2ccc(Cl)cc2)CC1)c1ccc(F)cc1 [HALOPERIDOL] | 573 |  |  |  |  |  |  |  |  |  |  |
| CCCN(CCC)[C@@H]1Cc2cc(O)ccc2C[C@H]1C (racemic) |  | 1.02 | 26.9 | 331 | 147 | 136 | 117 | 217 | 146 | 147 | 247 |
